We go through 13 compounds from ChEMBL document CHEMBL4373640, “Synthesis and antitumor activity of aza-brazilan derivatives containing imidazolium salt pharmacophores” (Medchemcomm, 2019).

A short description of assay [1]: Cytotoxicity against human SMMC-7221 cells assessed as reduction in cell viability after 48 hrs by MTS assay. In kind it is functional, cell-based. As to conditions: SMMC-7221, 48 h. The gist of the method:
(§1)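 Cells (5 × 10^3 per well) were plated 12 h before treatment, then exposed continuously to compound for 48 h. MTS was added, with 1–4 h incubation at 37 °C and OD read at 490 nm. IC50 is the concentration cutting OD by 50% versus untreated cells, taken from dose–response curves. Values are the mean of three independent determinations.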

A further assay deals with A549. The assay can be described thus: Cytotoxicity against human A549 cells assessed as reduction in cell viability after 48 hrs by MTS assay. Type of assay: functional, cell-based. As to conditions: A549, 48 h. Summed up: as §1
Background: Tetrazolium assays rely on reduction of a dye to a coloured formazan, in cell work by metabolically active cells.

Assay [2] relates to MCF7. Put plainly: Cytotoxicity against human MCF7 cells assessed as reduction in cell viability after 48 hrs by MTS assay. Type of assay: functional, cell-based. As to conditions: MCF7, 48 h. Summed up:
as §1

The next assay has as its system SW480. The assay can be described thus: Cytotoxicity against human SW480 cells assessed as reduction in cell viability after 48 hrs by MTS assay. In kind it is functional, cell-based. As to conditions: SW480, 48 h. Summed up:
as §1

Assay [3] has as its system MCF7. Put plainly: Potency index, ratio of cisplatin IC50 to compound IC50 for cytotoxicity against human MCF7 cells by MTS assay. Type of assay: functional.

As a reminder, the IC50 is the midpoint of a concentration-inhibition curve. Take `COc1ccc(C(=O)C[n+]2cn(CCCN3C[C@@H]4Cc5ccc(Br)cc5[C@@H]4c4cccc(OC)c43)c3cc(C)c(C)cc32)cc1.[Br-]`: the concentration for half-maximal inhibition (IC50) was determined as 890 nM in assay [1], 1530 nM with A549, 350 nM with MCF7 [2] and 1400 nM in the assay on SW480. For the same compound, the “Ratio IC50” value in the assay with MCF7 [3] is 56.

As for `COc1cccc2c1N(CCCn1c(C)[n+](Cc3ccc4ccccc4c3)c3ccccc31)C[C@@H]1Cc3ccccc3[C@H]21`, the concentration for half-maximal inhibition (IC50) in assay [1] worked out at 2060 nM; with A549, 5740 nM; in the assay with MCF7 [2] it was 1020 nM; in the assay with SW480, 2160 nM.

As for `COc1cccc2c1N(CCCn1c(C)[n+](Cc3ccc4ccccc4c3)c3ccccc31)C[C@@H]1Cc3ccc(Br)cc3[C@H]21`, the IC50 in assay [1] turned out to be 1080 nM; in the assay with A549, 1890 nM; with MCF7 [2], 920 nM; with SW480, 1280 nM.

For the compound `COc1cc2c(cc1OC)[C@@H]1c3cccc(OC)c3N(CCCn3c(C)[n+](CC(=O)c4ccc5ccccc5c4)c4ccccc43)C[C@@H]1C2`, the half-inhibitory concentration (IC50) came to 5460 nM in assay [1], 8260 nM in the assay on A549, 2160 nM with MCF7 [2] and 2060 nM in the assay with SW480.

Regarding `COc1ccc(C(=O)C[n+]2cn(CCC(=O)N3C[C@@H]4Cc5ccccc5[C@@H]4c4cccc(OC)c43)c3cc(C)c(C)cc32)cc1`, the IC50 in assay [1] is 3160 nM; with A549 it was 7530 nM; in the assay on MCF7 [2], 2540 nM; in the assay on SW480, 800 nM.

On to `COc1cccc2c1N(CCCn1cnc3cc(C)c(C)cc31)C[C@@H]1Cc3ccccc3[C@H]21`, for which the IC50 (in assay [1]; in the assay with A549; in the assay on MCF7 [2]; with SW480) was above 20000 nM each time.

`COc1cccc2c1N(CCCn1c(C)nc3ccccc31)C[C@@H]1Cc3ccccc3[C@H]21`: the IC50 (in assay [1]; in the assay on A549; with MCF7 [2]; in the assay on SW480) was above 20000 nM throughout.

Regarding `COc1cccc2c1N(C(=O)CCn1c(C)nc3ccccc31)C[C@@H]1Cc3ccc(Br)cc3[C@H]21`, the half-maximal inhibitory concentration (IC50) (in assay [1]; in the assay with A549; with MCF7 [2]; in the assay with SW480) was above 20000 nM throughout.

Take `COc1ccc(C(=O)C[n+]2c(C)n(CCCN3C[C@@H]4Cc5ccc(Br)cc5[C@@H]4c4cccc(OC)c43)c3ccccc32)cc1`: the concentration for half-maximal inhibition (IC50) in assay [1] was found to be 930 nM; with A549, 1220 nM; with MCF7 [2], 1010 nM; in the assay with SW480 it was 1240 nM.

Consider `COc1cccc2c1N(CCCn1c(C)[n+](CC(=O)c3ccc4ccccc4c3)c3ccccc31)C[C@@H]1Cc3ccc(Br)cc3[C@H]21`, for which the IC50 in assay [1] came to 1120 nM; in the assay on A549, 1610 nM; in the assay on MCF7 [2], 950 nM; in the assay on SW480 it was 1260 nM.

Consider `COc1cccc2c1N(C(=O)CCn1c(C)[n+](Cc3ccc(C)cc3)c3ccccc31)C[C@@H]1Cc3ccccc3[C@H]21`, for which the 50% inhibitory concentration (IC50) stood at 2040 nM in assay [1], 6270 nM in the assay with A549, 1570 nM with MCF7 [2] and 1570 nM with SW480.

`COc1cccc2c1N(C(=O)CCn1cnc3cc(C)c(C)cc31)C[C@@H]1Cc3ccc(Br)cc3[C@H]21`: the IC50 (in assay [1]; with A549; with MCF7 [2]; with SW480) was above 20000 nM in each case.

With `COc1cccc2c1N(C(=O)CCn1c[n+](Cc3ccc4ccccc4c3)c3cc(C)c(C)cc31)C[C@@H]1Cc3ccc(Br)cc3[C@H]21`, the half-maximal inhibitory concentration (IC50) in assay [1] was 1090 nM; in the assay on A549 it was 1450 nM; in the assay on MCF7 [2], 1050 nM; with SW480, 1050 nM.
